Assay results from PMC8301548 (Clinical and Translational Science, 2021).
Values after ≈ are worked out from the molar mass of the structure shown. Where two headings read alike, the source gives them in different places.

Key:
serum uric acid (SUA) [1] = conditions: cited from earlier work
[2] = assay type: in vivo; conditions: human, serum, po, 300 mg, 300 mg single oral dose of allopurinol; for Cmax / Vd/F / AUC(0-t): mean ± SE; for Tmax: median (range); for Vd/F: V/F (apparent volume of distribution)
BCRP = conditions: cited from earlier work
[3] = Tolerability in the clinical study; assay type: in vivo, human; conditions: 19 healthy volunteers who completed the study; 300 mg oral allopurinol
Summary of the method: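 Healthy adults aged 18–50 were screened by medical-history questionnaire. Exclusions were HLA‑B*58:01 carriers, interacting medications, liver enzymes or creatinine >1.5× normal range, and abnormal platelet or white-cell counts. […] In one protocol they continued 300 mg once daily, with a final dose on day 6. In the other they received a single dose only.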

[4] = Population PK model of oxypurinol; assay type: in vivo, human; conditions: for Kfm (formation rate constant): final PK model
serum uric acid (SUA) [5] = assay type: in vivo, human

Row | Cmax ([2]; genotype (0) CC, n=9) [ng/mL] | Cmax ([2]; genotype (1) CA, n=7) [ng/mL] | Cmax ([2]; genotype (2) AA, n=3) [ng/mL] | Tmax ([2]; genotype (0) CC) [h] | Tmax ([2]; genotype (1) CA) [h] | Tmax ([2]; genotype (2) AA) [h] | Vd/F ([2]; genotype (0) CC) [L] | Vd/F ([2]; genotype (1) CA) [L] | Vd/F ([2]; genotype (2) AA) [L] | Structure (SMILES) | BCRP substrate (BCRP) | further results
1 | 1370 ± 130 | 1930 ± 617 | 1550 ± 453 | 1.5 | 1 | 2 | 149 ± 17 | 160 ± 22.3 | 148 ± 40.9 | Oc1ncnc2[nH]ncc12 [Allopurinol, allopurinol] | substrates of BCRP | patients reaching an acceptable treatment end point (serum uric acid (SUA) [1]): 21%; tolerability [3]: well‐tolerated
2 | 5930 ± 409 | 6440 ± 592 | 6380 ± 1350 | 4 | 4 | 6 | 49.9 ± 4.53 | 61.9 ± 9.58 | 56.6 ± 11.6 | O=c1[nH]c(=O)c2c[nH]nc2[nH]1 [Oxypurinol, oxypurinol] | substrates of BCRP | θgender(female), covariate effect on V/Fm ([4]; V/Fm=θV/Fm×(1+θgender), estimate (%RSE) [95% CI]): θgender(female) = −0.248 (35.7) [−0.395, −0.067]; Kfm (formation rate constant) ([4]; BSV in parentheses in the text): 0.771 h⁻¹; Kfm (formation rate constant) ([4]; estimate (%RSE) [95% CI]): 0.771 (17.8) [0.535, 1.06] 1/h; lower V/Fm in women compared with men ([4]; final PK/PD model, gender covariate): 24.8%; Vd/F ([4]; male, human, plasma, oral, 300 mg): 57 L; EC50 (serum uric acid (SUA) [5]; Homo sapiens, read-out: C50 (concentration needed to achieve 50% effect)): 2.59 µg/mL (≈ 17 µM); Emax (maximum effect) (serum uric acid (SUA) [5]; final PK/PD model, effect on SUA, RSE not given): 1; AUC(0-t) ([2]; AUC0–24, genotype (0) CC): 93900 ± 8070 ng·h/mL; AUC(0-t) ([2]; AUC0–24, genotype (1) CA): 93400 ± 9990 ng·h/mL; AUC(0-t) ([2]; AUC0–24, genotype (2) AA): 105000 ± 20600 ng·h/mL
